{
  "source": "ChEMBL document CHEMBL1649102",
  "about": "“Stereochemical survey of digitoxin monosaccharides: new anticancer analogues with enhanced apoptotic activity and growth inhibitory effect on human non-small cell lung cancer cell” (ACS Med Chem Lett, 2011)",
  "key": {"OVCAR-8": {"system": "OVCAR-8", "assay": "Growth inhibition of human OVCAR8 cells", "format": "functional", "summary_of_the_method": "(§1)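 NCI-60 cell lines grown in RPMI 1640 with 5% FBS and 2 mM L-glutamine, plated at 5,000–40,000 cells/well and preincubated 24 h. Time-zero plates were TCA-fixed. Drug was given at five concentrations (10-fold or ½-log dilutions from DMSO stock) for 48 h at 37°C. Cells were TCA-fixed, stained with SRB, and read at 515 nm. GI50 is where [(Ti−Tz)/(C−Tz)]×100 = 50.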"}, "[1]": {"assay": "Growth inhibition of human NCI60 cells", "format": "functional", "summary_of_the_method": "as §1"}, "HCT-116": {"system": "HCT-116", "assay": "Growth inhibition of human HCT116 cells", "format": "functional", "summary_of_the_method": "as §1"}, "A549": {"system": "A549", "assay": "Growth inhibition of human A549 cells", "format": "functional", "summary_of_the_method": "as §1"}, "786-0": {"system": "786-0", "assay": "Growth inhibition of human 786-0 cells", "format": "functional", "summary_of_the_method": "as §1"}, "A498": {"system": "A498", "assay": "Growth inhibition of human A498 cells", "format": "functional", "summary_of_the_method": "as §1"}, "OVCAR-3": {"system": "OVCAR-3", "assay": "Growth inhibition of human OVCAR3 cells", "format": "functional", "summary_of_the_method": "as §1"}, "NCI-H460 [2]": {"system": "NCI-H460", "assay": "Cytotoxicity against human NCI-H460 cells assessed as cell death at 50 nM after 12 hrs by Hoechst-33342 staining and propidium iodide staining", "format": "functional, cell-based", "settings": "NCI-H460, 12 h", "summary_of_the_method": "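NCI-H460 cells were seeded at 50,000 cells/well for 12 h, then exposed 12 h in serum-free medium (DMSO <0.1%). Cells were stained with Hoechst 33342 (10 µg/ml) and propidium iodide (20 µg/ml) for 30 min at 37°C. Condensed or fragmented nuclei were scored by fluorescence microscopy, and apoptotic index = apoptotic/total nuclei ×100. Duplicate wells, ≥3 runs (N = 6).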"}, "CAKI-1": {"system": "CAKI-1", "assay": "Growth inhibition of human Caki1 cells", "format": "functional", "summary_of_the_method": "as §1"}, "DU-145": {"system": "DU-145", "assay": "Growth inhibition of human DU145 cells", "format": "functional", "summary_of_the_method": "as §1"}, "UO-31": {"system": "UO-31", "assay": "Growth inhibition of human UO31 cells", "format": "functional", "summary_of_the_method": "(§2)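 NCI-60 panel SRB assay. Cells in RPMI 1640 with 5% FBS and 2 mM L-glutamine, plated at 5,000-40,000 cells/well and grown 24 h before dosing; time-zero plates TCA-fixed. Five concentrations (10-fold or ½ log dilutions, from DMSO stock) applied for 48 h at 37°C. TCA fixation (16% final for suspension cells), SRB stain, absorbance 515 nm; GI50 from net protein increase versus control.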"}, "NCI-H460 [3]": {"system": "NCI-H460", "assay": "Growth inhibition of human NCI-H460 cells", "format": "functional", "summary_of_the_method": "as §1"}, "TK-10": {"system": "TK-10", "assay": "Growth inhibition of human TK10 cells", "format": "functional", "summary_of_the_method": "as §2"}, "RXF 393": {"system": "RXF 393", "assay": "Growth inhibition of human RXF393 cells", "format": "functional", "summary_of_the_method": "as §1"}, "SN12C": {"system": "SN12C", "assay": "Growth inhibition of human SN12C cells", "format": "functional", "summary_of_the_method": "as §2"}, "ACHN": {"system": "ACHN", "assay": "Growth inhibition of human ACHN cells", "format": "functional", "summary_of_the_method": "as §1"}, "NCI-H460 [4]": {"system": "NCI-H460", "assay": "Growth inhibition of human NCI-H460 cells after 48 hrs by MTT assay", "format": "functional", "settings": "NCI-H460, 48 h", "summary_of_the_method": "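NCI-H460 cells in RPMI 1640 with 10% FBS were seeded at 10,000 cells/well for 12 h. Drug was diluted 1000× from DMSO into 1% FBS medium (DMSO <0.1%). Time-course runs used 50 nM; dose–response runs used 48 h exposure. Viability was read by MTT (4 h), with formazan dissolved in DMSO for 45 min and read at 562 nm. Triplicate wells, ≥3 runs (N = 9), two-way ANOVA.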"}, "NCI-H460 [5]": {"system": "NCI-H460", "assay": "Induction of apoptosis human NCI-H460 cells assessed as cellular degradation at 50 nM after 12 hrs by Hoechst-33342 staining", "format": "functional", "summary_of_the_method": "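NCI-H460 seeded 50,000 cells/well for 12 h, then exposed 12 h in serum-free medium (DMSO <0.1%). Stained 30 min at 37°C with 10 µg/ml Hoechst 33342 plus 20 µg/ml propidium iodide. Condensed or fragmented nuclei scored by fluorescence microscopy; apoptotic index = apoptotic/total nuclei ×100. 2 replicate wells, ≥3 runs (N = 6).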"}, "MOLT-4": {"system": "MOLT-4", "assay": "Growth inhibition of human MOLT4 cells", "format": "functional", "summary_of_the_method": "as §1"}},
  "note": "Active and inactive are the calls of the source. No cut-off for these calls is given here.",
  "data": [
    {"smiles": "C[C@@H]1O[C@@H](O[C@H]2CC[C@@]3(C)[C@H](CC[C@@H]4[C@@H]3CC[C@]3(C)[C@@H](C5=CC(=O)OC5)CC[C@]43O)C2)CC[C@H]1O", "note": "[RAMNODIGIN]", "values": [
      {"measurement": "growth inhibition (GI)", "setting": "OVCAR-8", "value": "Active"},
      {"measurement": "GI50", "setting": "[1]", "value": 12, "unit": "nM"},
      {"measurement": "growth inhibition (GI)", "setting": "HCT-116", "value": "Active"},
      {"measurement": "growth inhibition (GI)", "setting": "A549", "value": "Active"},
      {"measurement": "growth inhibition (GI)", "setting": "786-0", "value": "Active"},
      {"measurement": "growth inhibition (GI)", "setting": "A498", "value": "Active"},
      {"measurement": "growth inhibition (GI)", "setting": "OVCAR-3", "value": "Active"},
      {"measurement": "IC50", "setting": "NCI-H460 [2]", "value": 55.7, "unit": "nM"},
      {"measurement": "growth inhibition (GI)", "setting": "CAKI-1", "value": "Active"},
      {"measurement": "growth inhibition (GI)", "setting": "DU-145", "value": "Active"},
      {"measurement": "growth inhibition (GI)", "setting": "UO-31", "value": "Active"},
      {"measurement": "growth inhibition (GI)", "setting": "NCI-H460 [3]", "value": "Active"},
      {"measurement": "growth inhibition (GI)", "setting": "TK-10", "value": "Active"},
      {"measurement": "growth inhibition (GI)", "setting": "RXF 393", "value": "Active"},
      {"measurement": "growth inhibition (GI)", "setting": "SN12C", "value": "Active"},
      {"measurement": "growth inhibition (GI)", "setting": "ACHN", "value": "Active"},
      {"measurement": "GI50", "setting": "NCI-H460 [4]", "value": 2.2, "unit": "nM"},
      {"measurement": "Activity", "setting": "NCI-H460 [5]", "value": 33, "unit": "%"},
      {"measurement": "growth inhibition (GI)", "setting": "MOLT-4", "value": "Active"}
    ]},
    {"smiles": "C[C@@H]1O[C@H](O[C@H]2CC[C@@]3(C)[C@H](CC[C@@H]4[C@@H]3CC[C@]3(C)[C@@H](C5=CC(=O)OC5)CC[C@]43O)C2)C[C@H](O)[C@H]1O", "values": [
      {"measurement": "GI50", "setting": "[1]", "value": 1, "unit": "nM"}
    ]},
    {"smiles": "C[C@H]1O[C@H](O[C@H]2CC[C@@]3(C)[C@H](CC[C@@H]4[C@@H]3CC[C@]3(C)[C@@H](C5=CC(=O)OC5)CC[C@]43O)C2)CC[C@@H]1O", "values": [
      {"measurement": "GI50", "setting": "[1]", "value": 113, "unit": "nM"}
    ]},
    {"smiles": "C[C@@H]1O[C@H](O[C@H]2CC[C@@]3(C)[C@H](CC[C@@H]4[C@@H]3CC[C@]3(C)[C@@H](C5=CC(=O)OC5)CC[C@]43O)C2)C[C@@H](O)[C@H]1O", "values": [
      {"measurement": "GI50", "setting": "[1]", "value": "> 50", "unit": "nM"}
    ]},
    {"smiles": "C[C@@H]1O[C@@H](O[C@H]2CC[C@@]3(C)[C@H](CC[C@@H]4[C@@H]3CC[C@]3(C)[C@@H](C5=CC(=O)OC5)CC[C@]43O)C2)C=C[C@H]1O", "values": [
      {"measurement": "GI50", "setting": "[1]", "value": 1, "unit": "nM"}
    ]}
  ]
}
